# How the values were obtained:
# BCRP (ABCG2) = assay: Therapeutic index, ratio of GI50 for antiproliferative activity against dog MDCK-II-BCRP cells to IC50 for inhibition of BCRP (unknown origin) expressed in dog MDCK-II cells; type: toxicity, cell-based
# How it was run: (§1)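 Ratio of MTT-assay GI50 to transport-inhibition IC50, both in the resistant line. GI50 comes from 72 h exposure at 37 °C to dilutions up to 1000 µM, with medium as 100% and 10% DMSO as 0% viability. IC50 comes from calcein AM (A2780/ADR), daunorubicin (H69AR) or pheophorbide A (MDCK II BCRP) accumulation.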
# H69AR [1] = assay: Reversal of drug resistance in human NCI-H69AR cells expressing MRP1; type: functional, cell-based
# How it was run: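 Cells seeded per well (A2780/ADR 8,000; H69AR 20,000; MDCK II BCRP 3,000) with test compound at 1, 10 or 100 µM solutions added before cells. Daunorubicin (P-gp, MRP1) or SN-38 (BCRP) added to final 10 nM–10 µM. 72 h at 37 °C, then MTT viability read at 570 nm. GI50 from variable-slope nonlinear fits, compared with parental lines; three independent experiments in duplicate.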
# [2] = Antiproliferative activity against dog MDCK-II-BCRP cells assessed as reduction in cell viability measured for 72 hrs bt MTT assay; type: functional; conditions: Canis lupus familiaris
# P-gp (ABCB1) = assay: Therapeutic index, ratio of GI50 for antiproliferative activity against human A2780 ADR cells to IC50 for inhibition of P-gp (unknown origin); type: toxicity, cell-based; how it was run: as §1
# [3] = Reversal of Daunorubicin resistance in human A2780 ADR cells assessed as Daunorubicin GI50 at 10 uM measured for 72 hrs by MTT assay; type: functional
# How it was run: (§2)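 Reversal assay: resistant lines (A2780/ADR, H69AR, MDCK II BCRP) and parental lines seeded as for MTT assay with modulator solutions of 1, 10 and 100 µM added (final 0.1, 1, 10 µM) and daunorubicin (P-gp, MRP1) or SN-38 (BCRP) at final 10 nM–10 µM. 72 h, MTT read-out; GI50 by variable-slope fit. Resistance factor = resistant/sensitive GI50; potentiation factor = GI50 without/with modulator.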
# [4] = target: T1, Broad substrate specificity ATP-binding cassette transporter ABCG2 (Homo sapiens, UniProt Q9UNQ0); assay: Inhibition of BCRP (unknown origin) expressed in dog MDCK-II cells using pheophorbide A as substrate preincubated for 20 mins followed by substrate addition and measured after 120 mins by flow cytometry analysis; type: cell-based
# T1 sequence (Q9UNQ0 whole entry): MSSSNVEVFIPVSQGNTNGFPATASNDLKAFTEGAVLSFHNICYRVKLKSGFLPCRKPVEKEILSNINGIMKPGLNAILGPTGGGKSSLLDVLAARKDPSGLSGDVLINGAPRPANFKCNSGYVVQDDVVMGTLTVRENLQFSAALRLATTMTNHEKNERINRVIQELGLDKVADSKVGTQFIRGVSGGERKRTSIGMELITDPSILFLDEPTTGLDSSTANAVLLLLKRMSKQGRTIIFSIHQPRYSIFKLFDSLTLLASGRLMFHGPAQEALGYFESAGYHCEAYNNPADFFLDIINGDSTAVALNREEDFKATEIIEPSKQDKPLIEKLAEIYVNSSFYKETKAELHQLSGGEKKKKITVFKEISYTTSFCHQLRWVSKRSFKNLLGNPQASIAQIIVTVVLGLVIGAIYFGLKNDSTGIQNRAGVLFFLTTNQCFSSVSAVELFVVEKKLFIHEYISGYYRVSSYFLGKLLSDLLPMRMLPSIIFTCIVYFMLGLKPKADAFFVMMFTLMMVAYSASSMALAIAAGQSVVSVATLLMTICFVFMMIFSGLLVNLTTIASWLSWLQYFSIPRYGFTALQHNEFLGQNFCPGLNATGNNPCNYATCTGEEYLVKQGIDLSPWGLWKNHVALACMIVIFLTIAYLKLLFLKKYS
# How it was run: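 MDCK II cells transfected with human wild-type BCRP cDNA C-terminally fused to GFP, grown in DMEM/10% FBS. About 45,000 cells per well preincubated 20 min at 37 °C, 5% CO2 with compound (100 nM–100 µM added solutions), then pheophorbide A (5 µM solution added) for 120 min to steady state. Resuspended; flow cytometry, 488 nm excitation, FL3 (≥670 nm); GFP in FL1. Reference inhibitor 24 at 10 µM = 100%.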
# [5] = Potentiation factor, ratio of GI50 for SN-38 resistant dog MDCK-II-BCRP cells expressing BCRP cells to GI50 for reversal of SN-38 resistance in dog MDCK-II-BCRP cells assessed as SN-38 GI50 at 1 uM (reference value: 1 uM); type: functional, Canis lupus familiaris; how it was run: as §2
# [6] = Reversal of Daunorubicin resistance in human A2780 ADR cells assessed as Daunorubicin GI50 at 0.1 uM measured for 72 hrs by MTT assay; type: functional; how it was run: as §2
# H69AR [7] = assay: Reversal of Daunorubicin resistance in human NCI-H69AR cells assessed as Daunorubicin GI50 at 1 uM measured for 72 hrs by MTT assay; type: functional; how it was run: as §2
# H69AR [8] = assay: Sensitization of human NCI-H69AR cells expressing MRP1 assessed as maximal sensitivity at 10 uM relative to control; type: functional
# How it was run: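 Resistant lines were exposed to daunorubicin (A2780/ADR, H69AR) or SN-38 (MDCK II BCRP) over 10 nM–10 µM final, with or without modulator, for 72 h. Viability was read by MTT. Potentiation factor is GI50 without modulator over GI50 with modulator. Maximal sensitization is pf at 10 µM divided by the native resistance factor, in percent.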
# NCI-H69 = assay: Antiproliferative activity against human NCI-H69 cells assessed as reduction in cell viability measured for 72 hrs bt MTT assay; type: functional
# H69AR [9] = assay: Antiproliferative activity against human NCI-H69AR cells assessed as reduction in cell viability measured for 72 hrs bt MTT assay; type: functional
# [10] = target: Multidrug resistance-associated protein 1 (Homo sapiens, UniProt P33527); assay: Inhibition of MRP1 in human NCI-H69AR cells incubated for 180 mins in presence of daunorubicin by flow cytometry analysis; type: cell-based
# How it was run: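 H69AR cells (doxorubicin-selected small cell lung cancer, RPMI-1640/20% FBS), about 60,000 per well, preincubated 15 min with compound (100 nM–100 µM added solutions, in unsupplemented medium), then daunorubicin (30 µM solution added); steady state after 180 min, 37 °C, 5% CO2. Cells resuspended; flow cytometry, 488 nm excitation, FL3 (≥670 nm). Reference inhibitor 75 at 10 µM = 100%; Imax relative to it.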
# H69AR [11] = assay: Potentiation factor, ratio of GI50 for daunorubicin resistant human NCI-H69AR cells expressing MRP1 cells to GI50 for reversal of daunorubicin resistance in human NCI-H69AR cells assessed as daunorubicin GI50 at 1 uM (reference value: 1 uM); type: functional; how it was run: as §2
# [12] = Reversal of SN-38 resistance in dog MDCK-II-BCRP cells assessed as SN-38 GI50 at 0.1 uM measured for 72 hrs by MTT assay; type: functional; conditions: Canis lupus familiaris; how it was run: as §2
# [13] = Antiproliferative activity against human A2780 ADR cells assessed as reduction in cell viability measured for 72 hrs bt MTT assay; type: functional
# Sequence of Multidrug resistance-associated protein 1 (P33527 whole entry): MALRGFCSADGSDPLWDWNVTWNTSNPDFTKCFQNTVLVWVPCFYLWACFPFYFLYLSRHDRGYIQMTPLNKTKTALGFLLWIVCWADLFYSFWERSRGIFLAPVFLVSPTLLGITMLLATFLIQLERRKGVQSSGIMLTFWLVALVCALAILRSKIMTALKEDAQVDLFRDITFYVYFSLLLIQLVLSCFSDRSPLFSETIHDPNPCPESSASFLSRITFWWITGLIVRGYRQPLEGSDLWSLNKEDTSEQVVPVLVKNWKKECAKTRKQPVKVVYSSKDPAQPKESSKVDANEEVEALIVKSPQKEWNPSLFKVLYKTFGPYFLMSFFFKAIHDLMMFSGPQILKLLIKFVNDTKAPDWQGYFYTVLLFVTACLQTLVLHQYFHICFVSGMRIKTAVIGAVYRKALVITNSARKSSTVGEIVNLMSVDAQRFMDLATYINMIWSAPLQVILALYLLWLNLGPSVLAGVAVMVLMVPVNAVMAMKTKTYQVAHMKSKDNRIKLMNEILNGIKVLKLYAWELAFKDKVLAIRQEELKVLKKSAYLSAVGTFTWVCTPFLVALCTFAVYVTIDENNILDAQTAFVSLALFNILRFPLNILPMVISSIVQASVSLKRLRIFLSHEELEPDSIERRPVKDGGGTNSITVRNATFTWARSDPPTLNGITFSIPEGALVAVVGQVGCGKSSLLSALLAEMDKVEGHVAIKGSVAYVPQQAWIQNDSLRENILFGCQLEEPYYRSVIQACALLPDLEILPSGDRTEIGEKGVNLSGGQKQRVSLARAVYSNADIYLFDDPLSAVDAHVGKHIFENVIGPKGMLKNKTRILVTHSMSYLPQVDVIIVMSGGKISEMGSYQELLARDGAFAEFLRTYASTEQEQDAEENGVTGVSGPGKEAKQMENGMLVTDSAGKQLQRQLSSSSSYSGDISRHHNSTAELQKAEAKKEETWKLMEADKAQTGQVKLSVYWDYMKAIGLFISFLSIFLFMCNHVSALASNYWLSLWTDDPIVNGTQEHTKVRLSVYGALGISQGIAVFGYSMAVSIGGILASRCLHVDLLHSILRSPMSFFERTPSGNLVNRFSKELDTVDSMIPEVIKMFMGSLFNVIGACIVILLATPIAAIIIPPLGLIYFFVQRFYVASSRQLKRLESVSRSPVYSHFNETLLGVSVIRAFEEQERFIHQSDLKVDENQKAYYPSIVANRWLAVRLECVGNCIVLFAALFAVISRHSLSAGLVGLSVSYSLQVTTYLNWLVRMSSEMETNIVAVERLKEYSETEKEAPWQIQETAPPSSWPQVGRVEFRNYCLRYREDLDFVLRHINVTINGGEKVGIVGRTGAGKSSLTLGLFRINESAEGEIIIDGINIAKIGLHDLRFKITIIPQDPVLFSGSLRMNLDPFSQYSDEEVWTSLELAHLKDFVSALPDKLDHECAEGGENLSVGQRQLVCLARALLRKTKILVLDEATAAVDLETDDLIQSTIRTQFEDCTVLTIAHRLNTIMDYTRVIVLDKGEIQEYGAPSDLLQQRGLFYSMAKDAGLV
smiles,measurement,setting,value
N#Cc1cn(CCCc2ccccc2)c2c(N3CCN(CCc4c[nH]c5ccccc45)CC3)ncnc12,selectivity ratio,BCRP (ABCG2),14
same,EC50,H69AR [1],959 nM
same,GI50,[2],23200 nM
same,selectivity ratio,P-gp (ABCB1),9.4
same,GI50,[3],44 nM
same,IC50,[4],1690 nM
same,PF,[5],8.1
same,GI50,[6],286 nM
same,GI50,H69AR [7],1170 nM
same,Activity,H69AR [8],81%
same,GI50,NCI-H69,55400 nM
same,GI50,H69AR [9],152000 nM
same,IC50,[10],501 nM
same,PF,H69AR [11],3.3
same,GI50,[12],916 nM
same,GI50,[13],13700 nM
